# Data as given in ChEMBL document CHEMBL3045328, “Substituted N-phenylpyrazine-2-carboxamides, their synthesis and evaluation as herbicides and abiotic elicitors” (Molecules, 2007).
# Key:
# Chlorella vulgaris = assay: Antialgal activity in green algae Chlorella vulgaris assessed as reduction of chlorophyll content; type: functional, organism-based
# Procedure, shortened: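 Algal suspensions (initial Chl 0.01 mg·L-1) grown 7 days, 16 h light/8 h dark, PAR 80 μmol/m2∙s, pH 7.2, with compound at 0.83–100 μmol·L-1 (DMSO ≤0.25%, same in controls). Chl extracted into methanol, read spectrophotometrically. IC50 = concentration halving chlorophyll versus control, or % of control ± S.D.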
# Spinacia oleracea = assay: Inhibition of photosynthetic electron transport in Spinacia oleracea (spinach) chloroplasts assessed as decrease in oxygen evolution measured after irradiated with 250 W halogen lamp by herbicidal assay in presence of electron acceptor 2,6-dichlorophenol-indophenol; type: functional; settings: L., light or radiation study
# Procedure, shortened: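 Spinach chloroplasts in phosphate buffer (0.02 mol·L-1, pH 7.2) with sucrose 0.4 mol·L-1, MgCl2 0.005 mol·L-1, NaCl 0.015 mol·L-1; chlorophyll 30 mg/L. DCPIP photoreduction followed under ~100 W/m2 halogen light through 4 cm water filter, 22 °C. Compounds in DMSO (up to 4%). IC50 = molar concentration giving 50% drop in oxygen evolution versus untreated control.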
# [1] = Lipophilicity, log P of the compound; type: physicochemical; settings: octanol/water
# [2] = Chlorella vulgaris, read-out: IC50
compound,measurement,setting,value
CC(C)(C)c1ncc(C(=O)Nc2ccccc2F)nc1Cl,IC50,Chlorella vulgaris; [2],89 µM
same,IC50,Spinacia oleracea,69 µM
same,logP,[1],3.78
Cc1cc(NC(=O)c2cnc(C(C)(C)C)cn2)ccc1Cl,IC50,Chlorella vulgaris; [2],44 µM
same,IC50,Spinacia oleracea,190 µM
same,logP,[1],3.76
Cc1cc(NC(=O)c2cncc(Cl)n2)ccc1Cl,IC50,Chlorella vulgaris; [2],80 µM
same,IC50,Spinacia oleracea,595 µM
same,logP,[1],2.53
CN(C)C(=O)Nc1ccc(Cl)c(Cl)c1 [DCMU],logP,[1],2.76
CC(C)(C)c1ncc(C(=O)Nc2ccc(C(F)(F)F)cc2)nc1Cl,IC50,Chlorella vulgaris,ND(Insoluble)
same,IC50,Spinacia oleracea,184 µM
same,logP,[1],4.54
Cc1ccc(NC(=O)c2cncc(Cl)n2)cc1I,IC50,Chlorella vulgaris,ND(Insoluble)
same,IC50,Spinacia oleracea,51 µM
same,logP,[1],3.33
